Measurements published in ChEMBL document CHEMBL4340580, “Antibacterial and Inhibitory Activities against Nitric Oxide Production of Coumaronochromones and Prenylated Isoflavones from Millettia extensa” (J Nat Prod, 2019).
In brackets after ≈: the same amount, converted by molar mass. Activity calls are given as the source filed them. The rule behind the calls is not given here.

Experiments:
Pseudomonas aeruginosa [1] = test: Antibacterial activity against Pseudomonas aeruginosa at >128 ug/ml by CLSI protocol based method; format: functional, organism-based
Outline: (§1)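 Strains came from the Microbiological Resources Center, Bangkok, Thailand. Antibacterial testing followed Clinical and Laboratory Standards Institute recommendations.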

[2] = system: Staphylococcus epidermidis; test: Antibacterial activity against Staphylococcus epidermidis by CLSI protocol based method; format: functional; outline: as §1
Micrococcus luteus [3] = test: Antibacterial activity against Micrococcus luteus at >128 ug/ml by CLSI protocol based method; format: functional, organism-based; outline: as §1
Pseudomonas aeruginosa [4] = test: Antibacterial activity against Pseudomonas aeruginosa by CLSI protocol based method; format: functional; outline: as §1
[5] = Toxicity in mouse RAW264.7 cells assessed as cell viability at 10 uM by MTT assay; format: cell-based; settings: read-out: Activity
Escherichia coli [6] = test: Antibacterial activity against Escherichia coli by CLSI protocol based method; format: functional; outline: as §1
Micrococcus luteus [7] = test: Antibacterial activity against Micrococcus luteus by CLSI protocol based method; format: functional; outline: as §1
Bacillus cereus [8] = test: Antibacterial activity against Bacillus cereus by CLSI protocol based method; format: functional; outline: as §1
Shigella flexneri [9] = test: Antibacterial activity against Shigella flexneri by CLSI protocol based method; format: functional; outline: as §1
Streptococcus mutans [10] = test: Antibacterial activity against Streptococcus mutans by CLSI protocol based method; format: functional; outline: as §1
Staphylococcus aureus = test: Antibacterial activity against Staphylococcus aureus by CLSI protocol based method; format: functional; outline: as §1
RAW264.7 = test: Inhibition of LPS-induced nitric oxide production in mouse RAW264.7 cells incubated for 24 hrs by Griess reagent based assay; format: functional, cell-based
Outline: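 RAW 264.7 cells were seeded at 5.0 × 10^5 cells/mL and held 24 h at 37 °C, 5% CO2. Medium was discarded and cells were stimulated with 1 μg/mL LPS with or without compound for 24 h at 37 °C. Supernatant was mixed 1:1 with Griess reagent for 10 min at room temperature. Absorbance was read at 570 nm against a sodium nitrite calibration curve, giving IC50.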

Escherichia coli [11] = test: Antibacterial activity against Escherichia coli at >128 ug/ml by CLSI protocol based method; format: functional, organism-based; outline: as §1
Bacillus cereus [12] = test: Antibacterial activity against Bacillus cereus at >128 ug/ml by CLSI protocol based method; format: functional, organism-based; outline: as §1
Streptococcus mutans [13] = test: Antibacterial activity against Streptococcus mutans at >128 ug/ml by CLSI protocol based method; format: functional, organism-based; outline: as §1
Shigella flexneri [14] = test: Antibacterial activity against Shigella flexneri at >128 ug/ml by CLSI protocol based method; format: functional, organism-based; outline: as §1
[15] = Mus musculus, RAW264.7, 24 h, read-out: IC50

Molecule	Activity (Pseudomonas aeruginosa [1])	MIC [2] [mg/L]	Activity (Micrococcus luteus [3])	MIC (Pseudomonas aeruginosa [4])	viability at 10 µM [5] [%]	MIC (Escherichia coli [6])	MIC (Micrococcus luteus [7])	MIC (Bacillus cereus [8])	MIC (Shigella flexneri [9])	MIC (Streptococcus mutans [10])	MIC (Staphylococcus aureus) [mg/L]	IC50 (RAW264.7; raw264.7)	Activity (Escherichia coli [11])	Activity (Bacillus cereus [12])	Activity (Streptococcus mutans [13])	IC50 (RAW264.7; [15]) [µM]	Activity (Shigella flexneri [14])
CC(C)=CCOc1ccc(-c2coc3cc(OCC=C(C)C)cc(O)c3c2=O)cc1	inactive	128 (≈ 315 µM)	inactive	inactive	72.2	inactive	inactive	inactive	128 mg/L (≈ 315 µM)	inactive	128 (≈ 315 µM)	Not Active	inactive	inactive	inactive		
CC(C)=CCc1c(O)c(CC=C(C)C)c2occ(-c3ccc(O)c(O)c3)c(=O)c2c1O		128 (≈ 303 µM)		128 mg/L (≈ 303 µM)	90.2	128 mg/L (≈ 303 µM)	16 mg/L (≈ 37.9 µM)	16 mg/L (≈ 37.9 µM)	128 mg/L (≈ 303 µM)	16 mg/L (≈ 37.9 µM)	32 (≈ 75.7 µM)					14.3	
CC(C)=CCc1c2c(c(O)c3c(=O)c(-c4ccc(O)cc4)coc13)C=CC(C)(C)O2 [WARANGALONE]					86.5											8.5	
CC1(C)C=Cc2c(c(CCO)c3occ(-c4ccc(O)c(O)c4)c(=O)c3c2O)O1	inactive	128 (≈ 323 µM)		inactive	68.2	128 mg/L (≈ 323 µM)	32 mg/L (≈ 80.7 µM)		inactive	128 mg/L (≈ 323 µM)		Not Active					inactive
COc1cc(O)c2c(=O)c(-c3ccc(OCC=C(C)C)cc3)coc2c1	inactive	128 (≈ 363 µM)	inactive	inactive	65.3	inactive	inactive	inactive	inactive	inactive	128 (≈ 363 µM)	Not Active	inactive	inactive	inactive		inactive
CC(C)=CCOc1ccc2c(c1)O[C@@H]1Oc3cc4c(c(O)c3C(=O)[C@]21O)C=CC(C)(C)O4	inactive	128 (≈ 293 µM)		inactive	65.3	inactive	64 mg/L (≈ 147 µM)	32 mg/L (≈ 73.3 µM)	inactive	128 mg/L (≈ 293 µM)	32 (≈ 73.3 µM)	Not Active	inactive				inactive
COc1c2c(cc3c1C(=O)[C@]1(O)c4ccc(OCC=C(C)C)cc4O[C@@H]1O3)OC(C)(C)C=C2	inactive	128 (≈ 284 µM)		inactive	64.4	inactive	64 mg/L (≈ 142 µM)	32 mg/L (≈ 71 µM)	inactive	128 mg/L (≈ 284 µM)	32 (≈ 71 µM)	Not Active	inactive				inactive
CC(C)=CCC1=C(O)c2c(occ(-c3ccc(O)c(O)c3)c2=O)C(CC=C(C)C)(CC=C(C)C)C1=O		4 (≈ 8.15 µM)		128 mg/L (≈ 261 µM)		128 mg/L (≈ 261 µM)	2 mg/L (≈ 4.08 µM)	32 mg/L (≈ 65.2 µM)	128 mg/L (≈ 261 µM)	16 mg/L (≈ 32.6 µM)	4 (≈ 8.15 µM)						
GENTAMICIN						0.25 mg/L											
CC(C)=CCC1=C(O)c2c(occ(-c3ccc(O)cc3O)c2=O)C(CC=C(C)C)(CC=C(C)C)C1=O					75.5							Not Active					
COc1c2c(cc3occ(-c4ccc(OCC=C(C)C)cc4O)c(=O)c13)OC(C)(C)C=C2	inactive	128 (≈ 295 µM)	inactive	inactive		inactive	inactive	inactive	inactive	inactive	128 (≈ 295 µM)		inactive	inactive	inactive		inactive
COc1c2c(cc3occ(-c4ccc(OCC=C(C)C)c(O)c4)c(=O)c13)OC(C)(C)C=C2	inactive	128 (≈ 295 µM)	inactive	inactive	64.5	inactive	inactive	inactive	128 mg/L (≈ 295 µM)	inactive	128 (≈ 295 µM)	Not Active	inactive	inactive	inactive		
CC(C)=CCc1c2c(c(O)c3c(=O)c4c(oc5cc(O)ccc54)oc13)C=CC(C)(C)O2	inactive	128 (≈ 306 µM)	inactive	inactive	79.2	inactive	inactive	128 mg/L (≈ 306 µM)	128 mg/L (≈ 306 µM)	inactive	128 (≈ 306 µM)	Not Active	inactive		inactive		
C=CC(C)(C)c1cc(-c2coc3cc4c(c(O)c3c2=O)C=CC(C)(C)O4)ccc1O	inactive	128 (≈ 316 µM)		inactive	61.1	inactive	64 mg/L (≈ 158 µM)	64 mg/L (≈ 158 µM)	128 mg/L (≈ 316 µM)	128 mg/L (≈ 316 µM)	64 (≈ 158 µM)	Not Active	inactive				
CN[C@H](CC(C)C)C(=O)N[C@H]1C(=O)N[C@@H](CC(N)=O)C(=O)N[C@H]2C(=O)N[C@H]3C(=O)N[C@H](C(=O)N[C@H](C(=O)O)c4cc(O)cc(O)c4-c4cc3ccc4O)[C@H](O)c3ccc(c(Cl)c3)Oc3cc2cc(c3O[C@@H]2O[C@H](CO)[C@@H](O)[C@H](O)[C@H]2O[C@H]2C[C@](C)(N)[C@H](O)[C@H](C)O2)Oc2ccc(cc2Cl)[C@H]1O [VANCOMYCIN]		0.25 (≈ 0.173 µM)					0.25 mg/L (≈ 0.173 µM)	0.125 mg/L (≈ 0.0863 µM)		0.25 mg/L (≈ 0.173 µM)	0.25 (≈ 0.173 µM)						
COc1c2c(cc3occ(-c4ccc(OCC=C(C)C)cc4)c(=O)c13)OC(C)(C)C=C2	inactive				68.7							Not Active					
CC(C)=CCc1c2c(c(O)c3c(=O)c(-c4ccc(O)cc4O)coc13)C=CC(C)(C)O2					75.5							Not Active					
COc1ccc2c(c1)c(CC(=O)O)c(C)n2C(=O)c1ccc(Cl)cc1 [INDOMETHACIN]																62.9	
C=CC(C)(C)c1cc(-c2coc3cc4c(c(OC)c3c2=O)C=CC(C)(C)O4)c(O)cc1O		128 (≈ 295 µM)		128 mg/L (≈ 295 µM)		128 mg/L (≈ 295 µM)	32 mg/L (≈ 73.6 µM)	8 mg/L (≈ 18.4 µM)	inactive	128 mg/L (≈ 295 µM)	8 (≈ 18.4 µM)						inactive
COc1cc(-c2coc3cc4c(c(O)c3c2=O)C=CC(C)(C)O4)c(OC)cc1OCC=C(C)C	inactive	128 (≈ 276 µM)	inactive	inactive	60.1	inactive	inactive	inactive	128 mg/L (≈ 276 µM)	inactive	128 (≈ 276 µM)	Not Active	inactive	inactive	inactive		
